In ChEMBL document CHEMBL3421547, “Novel myricetin derivatives: Design, synthesis and anticancer activity” (Eur J Med Chem, 2015):
Active and inactive are the calls of the source. The rule behind the calls is not given here.

System: Bcap37
Assay: Cytotoxicity against human Bcap37 cells after 48 hrs by MTT assay
Conditions: Bcap37, 48 h

Structure (SMILES)	IC50 [µM]
COc1cc(OC)c2c(=O)c(OCC(=O)N/N=C/c3ccc[nH]3)c(-c3cc(OC)c(OC)c(OC)c3)oc2c1	7
COc1cc(OC)c2c(=O)c(OCC(=O)N/N=C/c3ccccc3F)c(-c3cc(OC)c(OC)c(OC)c3)oc2c1	4.09
COc1cc(OC)c2c(=O)c(OCCCCN3CCCC3)c(-c3cc(OC)c(OC)c(OC)c3)oc2c1	18
COc1cc(OC)c2c(=O)c(OCCCCN3CCOCC3)c(-c3cc(OC)c(OC)c(OC)c3)oc2c1	5.24
COc1cccc2c1C(=O)c1c(O)c3c(c(O)c1C2=O)C[C@@](O)(C(=O)CO)C[C@@H]3O[C@H]1C[C@H](N)[C@H](O)[C@H](C)O1 [DOXORUBICIN]	2.87
COc1cc(OC)c2c(=O)c(OCC(=O)N/N=C/c3sccc3C)c(-c3cc(OC)c(OC)c(OC)c3)oc2c1	8.35
CCN(CC)CCCOc1c(-c2cc(OC)c(OC)c(OC)c2)oc2cc(OC)cc(OC)c2c1=O	43
COc1cc(OC)c2c(=O)c(OCC(=O)N/N=C/c3ccco3)c(-c3cc(OC)c(OC)c(OC)c3)oc2c1	3.11
COc1cc(OC)c2c(=O)c(OCCCN3CCN(C)CC3)c(-c3cc(OC)c(OC)c(OC)c3)oc2c1	38

Biological target: Telomerase reverse transcriptase (Homo sapiens, UniProt O14746)
Assay: Inhibition of telomerase in human MDA-MB-231 cells after 24 hrs by TRAP-PCR-ELISA
Format: cell-based
Conditions: not given
Summary of the method: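 MDA-MB-231 cells grown in DMEM with 10% FBS plus penicillin/streptomycin, 5 × 10^4 seeded in T25 flasks and allowed to adhere. Treated 24 h at 60, 20, 6.67, 2.22, 0.74, 0.25 and 0.082, with staurosporine included. Lysed in RIPA 30 min on ice, supernatant taken after 12,000 g spin at 4 °C. Telomerase read by TRAP-PCR-ELISA kit at 490 nm; mean ± SD.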

Chain of Telomerase reverse transcriptase (O14746 whole entry): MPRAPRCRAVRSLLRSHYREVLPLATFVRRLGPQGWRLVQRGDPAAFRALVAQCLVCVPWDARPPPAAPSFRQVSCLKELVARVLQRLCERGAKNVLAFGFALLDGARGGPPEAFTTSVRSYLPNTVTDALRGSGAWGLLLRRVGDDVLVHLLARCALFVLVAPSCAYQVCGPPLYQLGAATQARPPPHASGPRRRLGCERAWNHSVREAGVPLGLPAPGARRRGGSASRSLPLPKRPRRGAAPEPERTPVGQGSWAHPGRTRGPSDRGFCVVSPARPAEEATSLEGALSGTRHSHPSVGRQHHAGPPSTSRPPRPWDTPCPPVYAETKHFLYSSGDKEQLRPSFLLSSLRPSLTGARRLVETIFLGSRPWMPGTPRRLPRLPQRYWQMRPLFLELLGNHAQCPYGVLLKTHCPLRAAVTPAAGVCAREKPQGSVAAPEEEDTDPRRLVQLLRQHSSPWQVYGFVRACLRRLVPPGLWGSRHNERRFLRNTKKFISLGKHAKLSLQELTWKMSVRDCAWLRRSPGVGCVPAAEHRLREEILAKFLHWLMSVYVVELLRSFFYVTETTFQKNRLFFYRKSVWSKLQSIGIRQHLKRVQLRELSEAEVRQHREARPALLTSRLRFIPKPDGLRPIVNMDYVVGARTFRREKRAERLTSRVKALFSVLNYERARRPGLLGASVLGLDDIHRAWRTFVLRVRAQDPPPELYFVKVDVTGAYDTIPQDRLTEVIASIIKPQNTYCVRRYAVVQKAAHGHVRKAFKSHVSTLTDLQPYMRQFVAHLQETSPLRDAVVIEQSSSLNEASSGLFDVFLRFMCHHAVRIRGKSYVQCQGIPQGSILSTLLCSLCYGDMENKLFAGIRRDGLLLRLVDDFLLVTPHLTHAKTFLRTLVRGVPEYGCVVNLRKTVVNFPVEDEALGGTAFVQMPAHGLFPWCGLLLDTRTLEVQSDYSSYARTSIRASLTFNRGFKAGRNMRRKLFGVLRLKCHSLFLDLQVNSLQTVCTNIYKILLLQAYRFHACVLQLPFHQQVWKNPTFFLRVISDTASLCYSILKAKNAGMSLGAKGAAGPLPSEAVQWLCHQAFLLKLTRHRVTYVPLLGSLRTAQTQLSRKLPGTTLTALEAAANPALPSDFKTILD

Structure (SMILES)	IC50 [µM]
COc1cc(OC)c2c(=O)c(OCC(=O)N/N=C/c3ccccc3F)c(-c3cc(OC)c(OC)c(OC)c3)oc2c1	1.82
CCN(CC)CCCOc1c(-c2cc(OC)c(OC)c(OC)c2)oc2cc(OC)cc(OC)c2c1=O	35.7
COc1cc(OC)c2c(=O)c(OCC(=O)N/N=C/c3ccco3)c(-c3cc(OC)c(OC)c(OC)c3)oc2c1	0.91
COc1cc(OC)c2c(=O)c(OCCCN3CCN(C)CC3)c(-c3cc(OC)c(OC)c(OC)c3)oc2c1	19.7

System: MDA-MB-231
Assay: Cytotoxicity against human MDA-MB-231 cells after 48 hrs by MTT assay
Conditions: MDA-MB-231, 48 h

Structure (SMILES)	IC50 [µM]
COc1cc(OC)c2c(=O)c(OCC(=O)N/N=C/c3ccc[nH]3)c(-c3cc(OC)c(OC)c(OC)c3)oc2c1	3.75
COc1cc(OC)c2c(=O)c(OCC(=O)N/N=C/c3ccccc3F)c(-c3cc(OC)c(OC)c(OC)c3)oc2c1	3.4
COc1cc(OC)c2c(=O)c(OCCCCN3CCCC3)c(-c3cc(OC)c(OC)c(OC)c3)oc2c1	10.4
COc1cc(OC)c2c(=O)c(OCCCCN3CCOCC3)c(-c3cc(OC)c(OC)c(OC)c3)oc2c1	4.17
COc1cccc2c1C(=O)c1c(O)c3c(c(O)c1C2=O)C[C@@](O)(C(=O)CO)C[C@@H]3O[C@H]1C[C@H](N)[C@H](O)[C@H](C)O1 [DOXORUBICIN]	2.01
COc1cc(OC)c2c(=O)c(OCC(=O)N/N=C/c3sccc3C)c(-c3cc(OC)c(OC)c(OC)c3)oc2c1	4.47
COc1cc(OC)c2c(=O)c(OCC(=O)N/N=C/c3ccco3)c(-c3cc(OC)c(OC)c(OC)c3)oc2c1	1.86
COc1cc(OC)c2c(=O)c(OCCCN3CCN(C)CC3)c(-c3cc(OC)c(OC)c(OC)c3)oc2c1	30.1

System: MDA-MB-231
Assay: Cell cycle arrest in human MDA-MB-231 cells assessed as accumulation at G2 phase at 1 uM after 48 hrs by flow cytometry (reference value: 34.6 +/- 0.31%)
Format: functional
Conditions: not given

Structure (SMILES)	Activity [%]
COc1cc(OC)c2c(=O)c(OCC(=O)N/N=C/c3ccco3)c(-c3cc(OC)c(OC)c(OC)c3)oc2c1	27.4

System: MDA-MB-231
Assay: Antiproliferative activity against human MDA-MB-231 cells assessed as breaking and crack at 1 to 10 uM after 24 to 72 hrs by inverted microscopic analysis
Format: functional, cell-based
Conditions: not given
Summary of the method: (§1)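 MDA-MB-231 seeded at 3 × 10^4 cells/mL in DMEM with 10% FBS and grown 24 h at 37 °C, 5% CO2. Compounds in DMSO added (final DMSO ≤0.1%) at 1 and 10 concentrations for 24, 48 and 72 h. Morphology observed by inverted microscope and photographed in randomly chosen fields.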

Structure (SMILES)	Activity
COc1cccc2c1C(=O)c1c(O)c3c(c(O)c1C2=O)C[C@@](O)(C(=O)CO)C[C@@H]3O[C@H]1C[C@H](N)[C@H](O)[C@H](C)O1 [DOXORUBICIN]	Active

System: MDA-MB-231
Assay: Cell cycle arrest in human MDA-MB-231 cells assessed as accumulation at S phase at 1 uM after 48 hrs by flow cytometry (reference value: 34.6 +/- 0.31%)
Format: functional
Conditions: not given

Structure (SMILES)	Activity [%]
COc1cc(OC)c2c(=O)c(OCC(=O)N/N=C/c3ccco3)c(-c3cc(OC)c(OC)c(OC)c3)oc2c1	28.4

System: MDA-MB-231
Assay: Antiproliferative activity against human MDA-MB-231 cells assessed as cell distortion at 1 to 10 uM after 24 to 72 hrs by inverted microscopic analysis
Format: functional, cell-based
Conditions: not given
Summary of the method: as §1

Structure (SMILES)	Activity
COc1cc(OC)c2c(=O)c(OCC(=O)N/N=C/c3ccco3)c(-c3cc(OC)c(OC)c(OC)c3)oc2c1	Active

System: MDA-MB-231
Assay: Down regulation of p65 protein expression in human MDA-MB-231 cells at 1 uM after 48 hrs by Western blotting analysis
Format: functional, cell-based
Conditions: not given

Structure (SMILES)	Activity
COc1cc(OC)c2c(=O)c(OCC(=O)N/N=C/c3ccco3)c(-c3cc(OC)c(OC)c(OC)c3)oc2c1	Active

System: MGC-803
Assay: Cytotoxicity against human MGC803 cells after 48 hrs by MTT assay
Conditions: MGC-803, 48 h

Structure (SMILES)	IC50 [µM]
COc1cc(OC)c2c(=O)c(OCC(=O)N/N=C/c3ccc[nH]3)c(-c3cc(OC)c(OC)c(OC)c3)oc2c1	5.61
COc1cc(OC)c2c(=O)c(OCC(=O)N/N=C/c3ccccc3F)c(-c3cc(OC)c(OC)c(OC)c3)oc2c1	2.78
COc1cc(OC)c2c(=O)c(OCCCCN3CCCC3)c(-c3cc(OC)c(OC)c(OC)c3)oc2c1	18.6
COc1cc(OC)c2c(=O)c(OCCCCN3CCOCC3)c(-c3cc(OC)c(OC)c(OC)c3)oc2c1	20.6
COc1cccc2c1C(=O)c1c(O)c3c(c(O)c1C2=O)C[C@@](O)(C(=O)CO)C[C@@H]3O[C@H]1C[C@H](N)[C@H](O)[C@H](C)O1 [DOXORUBICIN]	3.22
COc1cc(OC)c2c(=O)c(OCC(=O)N/N=C/c3sccc3C)c(-c3cc(OC)c(OC)c(OC)c3)oc2c1	7.74
CCN(CC)CCCOc1c(-c2cc(OC)c(OC)c(OC)c2)oc2cc(OC)cc(OC)c2c1=O	40.2
COc1cc(OC)c2c(=O)c(OCC(=O)N/N=C/c3ccco3)c(-c3cc(OC)c(OC)c(OC)c3)oc2c1	6.05

System: MDA-MB-231
Assay: Down regulation of TERT protein expression in human MDA-MB-231 cells at 1 uM after 48 hrs by Western blotting analysis
Format: functional, cell-based
Conditions: not given
Summary of the method: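 MDA-MB-231 cells treated 48 h, with AZT (3.0 mmol/L) as reference. Cells lysed in RIPA and protein measured by BCA; 30 or 50 total protein run on SDS-PAGE and blotted to PVDF. Primary antibodies applied 1 h in TBS/Tween-20 with 3% Marvel (anti-TERT 1:500, β-actin loading control). HRP secondaries, ECL detection.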

Structure (SMILES)	Activity
COc1cc(OC)c2c(=O)c(OCC(=O)N/N=C/c3ccco3)c(-c3cc(OC)c(OC)c(OC)c3)oc2c1	Active

System: MDA-MB-231
Assay: Cell cycle arrest in human MDA-MB-231 cells assessed as accumulation at G0/G1 phase at 1 uM after 48 hrs by flow cytometry (reference value: 40.5 +/- 0.38%)
Format: functional
Conditions: not given

Structure (SMILES)	Activity [%]
COc1cc(OC)c2c(=O)c(OCC(=O)N/N=C/c3ccco3)c(-c3cc(OC)c(OC)c(OC)c3)oc2c1	44.3

System: SGC-7901
Assay: Cytotoxicity against human SGC7901 cells after 48 hrs by MTT assay
Conditions: SGC-7901, 48 h

Structure (SMILES)	IC50 [µM]
COc1cc(OC)c2c(=O)c(OCC(=O)N/N=C/c3ccc[nH]3)c(-c3cc(OC)c(OC)c(OC)c3)oc2c1	8.73
COc1cc(OC)c2c(=O)c(OCC(=O)N/N=C/c3ccccc3F)c(-c3cc(OC)c(OC)c(OC)c3)oc2c1	7.72
COc1cc(OC)c2c(=O)c(OCCCCN3CCCC3)c(-c3cc(OC)c(OC)c(OC)c3)oc2c1	26.8
COc1cc(OC)c2c(=O)c(OCCCCN3CCOCC3)c(-c3cc(OC)c(OC)c(OC)c3)oc2c1	12.5
COc1cccc2c1C(=O)c1c(O)c3c(c(O)c1C2=O)C[C@@](O)(C(=O)CO)C[C@@H]3O[C@H]1C[C@H](N)[C@H](O)[C@H](C)O1 [DOXORUBICIN]	3.5
COc1cc(OC)c2c(=O)c(OCC(=O)N/N=C/c3sccc3C)c(-c3cc(OC)c(OC)c(OC)c3)oc2c1	10.2
CCN(CC)CCCOc1c(-c2cc(OC)c(OC)c(OC)c2)oc2cc(OC)cc(OC)c2c1=O	56.9
COc1cc(OC)c2c(=O)c(OCC(=O)N/N=C/c3ccco3)c(-c3cc(OC)c(OC)c(OC)c3)oc2c1	5.72
